From ChEMBL document CHEMBL1145694, “In vitro evaluation of antifungal properties of 8.O.4'-neolignans” (1997) come the findings set out here.

Values after ≈ are worked out from the molar mass of the structure shown. Active and inactive are the calls of the source.

The test system of one assay is Candida albicans. Description: Antifungal activity against Candida albicans ATCC 10231 up to 250 ug/mL by agar dilution method. In kind it is functional, organism-based. The method in brief: (§1)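 Agar dilution in Saboureaud-chloramphenicol agar wells. Test agents from DMSO stocks were serially diluted twofold to final 0.10–250 µg/mL, with DMSO ≤2% final. Each well got 5 µL of yeast cell or spore suspension (spores at 10⁶ CFU/mL). Ketoconazole and amphotericin B served as positive controls, with a drug-free blank. Plates were held at 30 °C for 24, 48 or 72 h, set by control growth. MIC = lowest concentration with no visible growth.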

A further assay has as its system Aspergillus flavus. Description: Antifungal activity against Aspergillus flavus ATCC 9170 up to 250 ug/mL by agar dilution method. In kind it is functional, organism-based. The essentials:
as §1
On the technique in general: In agar dilution the substance is mixed into plates at graded concentrations.

A further assay relates to Nannizzia gypsea. Nature of the assay: Antifungal activity against Microsporum gypseum C115 after 15 days by agar dilution method. The conditions noted are these: 360 h. The class given is functional. The method in brief: (§2)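 Dermatophytes were kept on Saboureaud dextrose agar slopes and subcultured every 15 days. Spore suspensions were set to 10⁶ CFU/mL, and 5 µL went into Saboureaud-chloramphenicol agar wells. Wells held twofold dilutions from DMSO stocks, final 0.10–250 µg/mL, DMSO ≤2%. Ketoconazole and amphotericin B were positive controls, with a drug-free blank. Incubation was at 30 °C for up to 15 days. MIC = lowest concentration with no visible growth.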

A further assay concerns Trichophyton rubrum. Description: Antifungal activity against Trichophyton rubrum C113 after 15 days by agar dilution method. The class given is functional. The conditions noted are these: 360 h. The essentials: as §2
Assay [1] relates to Trichophyton mentagrophytes. Nature of the assay: Antifungal activity against Trichophyton mentagrophytes ATCC 9972 after 15 days by agar dilution method. Particulars: ATCC 9972, 360 h. The class given is functional. The method in brief: as §2
The next assay has as its system Microsporum canis. Description: Antifungal activity against Microsporum canis C112 after 15 days by agar dilution method. The conditions noted are these: 360 h. The class given is functional. The essentials:
as §2

For another assay, the system named is Aspergillus fumigatus. Description: Antifungal activity against Aspergillus fumigatus ATCC 26934 up to 250 ug/mL by agar dilution method. The class given is functional, organism-based. The method in brief: as §1
The test system of another assay is Epidermophyton floccosum. Nature of the assay: Antifungal activity against Epidermophyton floccosum C114 after 15 days by agar dilution method. The class given is functional. Particulars: 360 h. The method in brief:
as §2

Another assay relates to Saccharomyces cerevisiae. Description: Antifungal activity against Saccharomyces cerevisiae ATCC 9763 up to 250 ug/mL by agar dilution method. In kind it is functional, organism-based. The method in brief:
as §1

The next assay deals with Cryptococcus neoformans. Nature of the assay: Antifungal activity against Cryptococcus neoformans ATCC 32264 up to 250 ug/mL by agar dilution method. The class given is functional, organism-based. The method in brief:
as §1

The test system of the next assay is Aspergillus niger. Description: Antifungal activity against Aspergillus niger ATCC 9029 up to 250 ug/mL by agar dilution method. In kind it is functional, organism-based. The method in brief:
as §1

As a reminder, the MIC is the smallest concentration in the dilution series that meets the test's criterion for growth inhibition. Turning to `C/C=C/c1ccc(OC(C)C(=O)c2ccc(OC)c(OC)c2)c(OC)c1` (racemic), the outcome in the assay with Candida albicans, in the assay on Aspergillus flavus, in the assay with Aspergillus fumigatus, with Saccharomyces cerevisiae, in the assay with Cryptococcus neoformans and with Aspergillus niger was inactive. The MIC against Nannizzia gypsea was 250 µg/mL (≈ 701 µM); against Trichophyton rubrum it was more than 250 µg/mL; in assay [1], more than 250 µg/mL; against Microsporum canis, more than 250 µg/mL; against Epidermophyton floccosum, more than 250 µg/mL.
As to `C=CCc1cc(OC)c(O[C@H](C)[C@@H](O)c2ccc(OC)c(OC)c2)c(OC)c1` (racemic), the outcome in the assay on Candida albicans, in the assay with Aspergillus flavus, in the assay with Aspergillus fumigatus, in the assay on Saccharomyces cerevisiae, in the assay on Cryptococcus neoformans and in the assay with Aspergillus niger was inactive. The MIC against Nannizzia gypsea was found to be 50 µg/mL (≈ 129 µM); against Trichophyton rubrum it was 80 µg/mL (≈ 206 µM); in assay [1], 150 µg/mL (≈ 386 µM); in the assay with Microsporum canis, 150 µg/mL (≈ 386 µM); in the assay on Epidermophyton floccosum it was 40 µg/mL (≈ 103 µM).
In the case of `C=CCc1ccc(OC(C)C(=O)c2ccc(OC)c(OC)c2)c(OC)c1` (racemic), the result with Candida albicans, in the assay with Aspergillus flavus, in the assay on Aspergillus fumigatus, in the assay on Saccharomyces cerevisiae, with Cryptococcus neoformans and in the assay with Aspergillus niger was inactive. The MIC was 250 µg/mL (≈ 701 µM) with Nannizzia gypsea; 250 µg/mL (≈ 701 µM) with Trichophyton rubrum; more than 250 µg/mL in [1]; 250 µg/mL (≈ 701 µM) in the assay with Microsporum canis; 250 µg/mL (≈ 701 µM) in the assay with Epidermophyton floccosum.
Take `C/C=C/c1ccc(OC(C)C(=O)c2cc(OC)c(OC)c(OC)c2)c(OC)c1` (racemic): the outcome in the assay with Candida albicans, in the assay on Aspergillus flavus, in the assay with Aspergillus fumigatus, in the assay with Saccharomyces cerevisiae, in the assay with Cryptococcus neoformans and with Aspergillus niger was inactive. Also, the MIC (with Nannizzia gypsea; in the assay on Trichophyton rubrum; in assay [1]; against Microsporum canis; against Epidermophyton floccosum) was more than 250 µg/mL throughout.
On to `C=CCc1cc(OC)c(O[C@@H](C)[C@@H](O)c2cc(OC)c(OC)c(OC)c2)c(OC)c1` (racemic), for which the outcome with Candida albicans, in the assay on Aspergillus flavus, with Aspergillus fumigatus, in the assay on Saccharomyces cerevisiae, in the assay on Cryptococcus neoformans and in the assay with Aspergillus niger was inactive. The MIC in the assay on Nannizzia gypsea stood at 80 µg/mL (≈ 191 µM); in the assay on Trichophyton rubrum it was 25 µg/mL (≈ 59.7 µM); in assay [1] it was 50 µg/mL (≈ 119 µM); against Microsporum canis it was 60 µg/mL (≈ 143 µM); against Epidermophyton floccosum, 60 µg/mL (≈ 143 µM).
In the case of `C=CCc1cc(OC)c(O[C@H](C)[C@@H](O)c2ccc3c(c2)OCO3)c(OC)c1` (racemic), the result with Candida albicans, in the assay on Aspergillus flavus, with Aspergillus fumigatus, in the assay with Saccharomyces cerevisiae, in the assay with Cryptococcus neoformans and in the assay with Aspergillus niger was inactive. Besides, the MIC in the assay with Nannizzia gypsea is 50 µg/mL (≈ 134 µM); against Trichophyton rubrum, more than 250 µg/mL; in assay [1] it was 100 µg/mL (≈ 269 µM); with Microsporum canis it was 20 µg/mL (≈ 53.7 µM); with Epidermophyton floccosum, 5 µg/mL (≈ 13.4 µM).
On to `C=CCc1cc(OC)c(OC(C)C(=O)c2ccc(OC)c(OC)c2)c(OC)c1` (racemic), for which the outcome with Candida albicans, with Aspergillus flavus, with Aspergillus fumigatus, in the assay with Saccharomyces cerevisiae, with Cryptococcus neoformans and with Aspergillus niger was inactive. In addition, the MIC was more than 250 µg/mL against Nannizzia gypsea; more than 250 µg/mL with Trichophyton rubrum; more than 250 µg/mL in [1]; 250 µg/mL (≈ 647 µM) against Microsporum canis; more than 250 µg/mL against Epidermophyton floccosum.
In the case of `C=CCc1cc(OC)c(OC(C)C(=O)c2cc(OC)c(OC)c(OC)c2)c(OC)c1` (racemic), the outcome in the assay on Candida albicans, in the assay with Aspergillus flavus, in the assay with Aspergillus fumigatus, in the assay with Saccharomyces cerevisiae, in the assay on Cryptococcus neoformans and in the assay with Aspergillus niger was inactive. For the same molecule, the MIC was more than 250 µg/mL against Nannizzia gypsea; more than 250 µg/mL in the assay with Trichophyton rubrum; more than 250 µg/mL in [1]; 250 µg/mL (≈ 600 µM) against Microsporum canis; more than 250 µg/mL in the assay on Epidermophyton floccosum.
Regarding `C=CCc1cc(OC)c(O[C@@H](C)[C@@H](O)c2ccc(OC)c(OC)c2)c(OC)c1` (racemic), the outcome with Candida albicans, in the assay with Aspergillus flavus, with Aspergillus fumigatus, with Saccharomyces cerevisiae, in the assay with Cryptococcus neoformans and in the assay with Aspergillus niger was inactive. Besides, the MIC in the assay on Nannizzia gypsea was 150 µg/mL (≈ 386 µM); against Trichophyton rubrum, 40 µg/mL (≈ 103 µM); in assay [1] it was 150 µg/mL (≈ 386 µM); in the assay on Microsporum canis, 40 µg/mL (≈ 103 µM); against Epidermophyton floccosum, 60 µg/mL (≈ 154 µM).
For the molecule `C=CCc1cc(OC)c(OC(C)C(=O)c2ccc3c(c2)OCO3)c(OC)c1` (racemic), the outcome with Candida albicans, in the assay with Aspergillus flavus, in the assay on Aspergillus fumigatus, in the assay with Saccharomyces cerevisiae, in the assay on Cryptococcus neoformans and with Aspergillus niger was inactive. Also, the MIC was 250 µg/mL (≈ 675 µM) in the assay with Nannizzia gypsea; more than 250 µg/mL against Trichophyton rubrum; more than 250 µg/mL in assay [1]; more than 250 µg/mL with Microsporum canis; more than 250 µg/mL in the assay on Epidermophyton floccosum.
Take `C=CCc1cc(OC)c(O[C@H](C)[C@@H](O)c2cc(OC)c(OC)c(OC)c2)c(OC)c1` (racemic) [RHAPHIDECURSINOL B]: the result with Candida albicans, with Aspergillus flavus, in the assay with Aspergillus fumigatus, in the assay with Saccharomyces cerevisiae, in the assay with Cryptococcus neoformans and with Aspergillus niger was inactive. Also, the MIC with Nannizzia gypsea turned out to be 150 µg/mL (≈ 358 µM); with Trichophyton rubrum it was 25 µg/mL (≈ 59.7 µM); in [1], 50 µg/mL (≈ 119 µM); in the assay on Microsporum canis, 50 µg/mL (≈ 119 µM); in the assay with Epidermophyton floccosum it was 50 µg/mL (≈ 119 µM).
Turning to `C/C=C/c1ccc(O[C@@H](C)[C@@H](O)c2ccc(OC)c(OC)c2)c(OC)c1` (racemic) [VIROLIN], the outcome with Candida albicans, in the assay on Aspergillus flavus, in the assay with Aspergillus fumigatus, in the assay with Saccharomyces cerevisiae, with Cryptococcus neoformans and in the assay with Aspergillus niger was inactive. The MIC against Nannizzia gypsea was more than 250 µg/mL; with Trichophyton rubrum it was more than 250 µg/mL; in assay [1], more than 250 µg/mL; with Microsporum canis it was 50 µg/mL (≈ 139 µM); in the assay on Epidermophyton floccosum, 100 µg/mL (≈ 279 µM).
